In ChEMBL document CHEMBL3046492, “Synthesis, insecticidal, and acaricidal activities of novel 2-aryl-pyrrole derivatives containing ester groups” (2008):

Columns and labels:
Format in all cases: functional
Culex pipiens pallens [1] = experiment: Insecticidal activity against fourth-instar larval stage of Culex pipiens pallens (mosquito) assessed as mortality at 0.10 mg/kg at 25 +/-1 degC after 2 days; details: 48 h
How it was run: (§1)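 Test solutions were prepared by adding 1 mL of each concentrated dilution to 99 mL water. Bioassays were run at 25 ± 1 °C on laboratory-reared insects.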

Tetranychus cinnabarinus [2] = experiment: Acaricidal activity against adult Tetranychus cinnabarinus (carmine spider mite) in sieva bean plants assessed as mortality at 50 mg/kg treated for 3 secs measured after 2 days; details: 48 h
Tetranychus cinnabarinus [3] = experiment: Acaricidal activity against adult Tetranychus cinnabarinus (carmine spider mite) in sieva bean plants assessed as mortality at 200 mg/kg treated for 3 secs measured after 2 days; details: 48 h
Culex pipiens pallens [4] = experiment: Insecticidal activity against fourth-instar larval stage of Culex pipiens pallens (mosquito) assessed as mortality at 0.50 mg/kg at 25 +/-1 degC after 2 days; details: 48 h; how it was run: as §1
Mythimna separata [5] = experiment: Insecticidal activity against fourth-instar larval stage of Mythimna separata (Oriental armyworm) in compound pretreated corn leaves assessed as mortality at 5 mg/kg at 25 +/-1 degC measured after 2 days
Mythimna separata [6] = experiment: Insecticidal activity against fourth-instar larval stage of Mythimna separata (Oriental armyworm) in compound pretreated corn leaves assessed as mortality at 20 mg/kg at 25 +/-1 degC measured after 2 days
Mythimna separata [7] = experiment: Insecticidal activity against fourth-instar larval stage of Mythimna separata (Oriental armyworm) in compound pretreated corn leaves assessed as mortality at 10 mg/kg at 25 +/-1 degC measured after 2 days
Tetranychus cinnabarinus [8] = experiment: Acaricidal activity against adult Tetranychus cinnabarinus (carmine spider mite) in sieva bean plants assessed as mortality at 100 mg/kg treated for 3 secs measured after 2 days; details: 48 h
Culex pipiens pallens [9] = experiment: Insecticidal activity against fourth-instar larval stage of Culex pipiens pallens (mosquito) assessed as mortality at 0.25 mg/kg at 25 +/-1 degC after 2 days; details: 48 h; how it was run: as §1

## CCCCC(=O)OCn1c(-c2ccc(Cl)cc2)c(C#N)c(Br)c1C(F)(F)F
Culex pipiens pallens [1]
  mortality at 0.1 mg/kg: 100%
Tetranychus cinnabarinus [2]
  mortality at 50 mg/kg: 100%
Tetranychus cinnabarinus [3]
  mortality at 200 mg/kg: 100%
Culex pipiens pallens [4]
  mortality at 0.5 mg/kg: 100%
Mythimna separata [5]
  mortality at 5 mg/kg: 0%
Mythimna separata [6]
  mortality at 20 mg/kg: 100%
Mythimna separata [7]
  mortality at 10 mg/kg: 100%
Tetranychus cinnabarinus [8]
  mortality at 100 mg/kg: 100%
Culex pipiens pallens [9]
  mortality at 0.25 mg/kg: 100%

## N#Cc1c(Br)c(C(F)(F)F)n(COC(=O)c2ccccc2)c1-c1ccc(Cl)cc1
Culex pipiens pallens [1]
  mortality at 0.1 mg/kg: 10%
Tetranychus cinnabarinus [2]
  mortality at 50 mg/kg: 100%
Tetranychus cinnabarinus [3]
  mortality at 200 mg/kg: 100%
Culex pipiens pallens [4]
  mortality at 0.5 mg/kg: 100%
Mythimna separata [5]
  mortality at 5 mg/kg: 0%
Mythimna separata [6]
  mortality at 20 mg/kg: 100%
Mythimna separata [7]
  mortality at 10 mg/kg: 60%
Tetranychus cinnabarinus [8]
  mortality at 100 mg/kg: 100%
Culex pipiens pallens [9]
  mortality at 0.25 mg/kg: 20%

## N#Cc1c(Br)c(C(F)(F)F)n(COC(=O)c2ccc(Cl)cc2)c1-c1ccc(Cl)cc1
Culex pipiens pallens [1]
  mortality at 0.1 mg/kg: 10%
Tetranychus cinnabarinus [2]
  mortality at 50 mg/kg: 100%
Tetranychus cinnabarinus [3]
  mortality at 200 mg/kg: 100%
Culex pipiens pallens [4]
  mortality at 0.5 mg/kg: 100%
Mythimna separata [5]
  mortality at 5 mg/kg: 10%
Mythimna separata [6]
  mortality at 20 mg/kg: 100%
Mythimna separata [7]
  mortality at 10 mg/kg: 100%
Tetranychus cinnabarinus [8]
  mortality at 100 mg/kg: 100%
Culex pipiens pallens [9]
  mortality at 0.25 mg/kg: 20%

## N#Cc1c(Br)c(C(F)(F)F)n(COC(=O)c2ccccc2Cl)c1-c1ccc(Cl)cc1
Culex pipiens pallens [1]
  mortality at 0.1 mg/kg: 100%
Tetranychus cinnabarinus [2]
  mortality at 50 mg/kg: 93%
Tetranychus cinnabarinus [3]
  mortality at 200 mg/kg: 99%
Culex pipiens pallens [4]
  mortality at 0.5 mg/kg: 100%
Mythimna separata [5]
  mortality at 5 mg/kg: 0%
Mythimna separata [6]
  mortality at 20 mg/kg: 100%
Mythimna separata [7]
  mortality at 10 mg/kg: 35%
Tetranychus cinnabarinus [8]
  mortality at 100 mg/kg: 95%
Culex pipiens pallens [9]
  mortality at 0.25 mg/kg: 100%

## Cc1ccc(C(=O)OCn2c(-c3ccc(Cl)cc3)c(C#N)c(Br)c2C(F)(F)F)cc1
Culex pipiens pallens [1]
  mortality at 0.1 mg/kg: 100%
Tetranychus cinnabarinus [2]
  mortality at 50 mg/kg: 100%
Tetranychus cinnabarinus [3]
  mortality at 200 mg/kg: 100%
Culex pipiens pallens [4]
  mortality at 0.5 mg/kg: 100%
Mythimna separata [5]
  mortality at 5 mg/kg: 0%
Mythimna separata [6]
  mortality at 20 mg/kg: 100%
Mythimna separata [7]
  mortality at 10 mg/kg: 100%
Tetranychus cinnabarinus [8]
  mortality at 100 mg/kg: 100%
Culex pipiens pallens [9]
  mortality at 0.25 mg/kg: 100%

## COc1cccc(C(=O)OCn2c(-c3ccc(Cl)cc3)c(C#N)c(Br)c2C(F)(F)F)c1
Culex pipiens pallens [1]
  mortality at 0.1 mg/kg: 50%
Tetranychus cinnabarinus [2]
  mortality at 50 mg/kg: 50%
Tetranychus cinnabarinus [3]
  mortality at 200 mg/kg: 100%
Culex pipiens pallens [4]
  mortality at 0.5 mg/kg: 100%
Mythimna separata [5]
  mortality at 5 mg/kg: 0%
Mythimna separata [6]
  mortality at 20 mg/kg: 100%
Mythimna separata [7]
  mortality at 10 mg/kg: 90%
Tetranychus cinnabarinus [8]
  mortality at 100 mg/kg: 65%
Culex pipiens pallens [9]
  mortality at 0.25 mg/kg: 65%

## N#Cc1c(Br)c(C(F)(F)F)n(COC(=O)c2cccc([N+](=O)[O-])c2)c1-c1ccc(Cl)cc1
Culex pipiens pallens [1]
  mortality at 0.1 mg/kg: 30%
Tetranychus cinnabarinus [2]
  mortality at 50 mg/kg: 90%
Tetranychus cinnabarinus [3]
  mortality at 200 mg/kg: 98%
Culex pipiens pallens [4]
  mortality at 0.5 mg/kg: 80%
Mythimna separata [5]
  mortality at 5 mg/kg: 0%
Mythimna separata [6]
  mortality at 20 mg/kg: 100%
Mythimna separata [7]
  mortality at 10 mg/kg: 0%
Tetranychus cinnabarinus [8]
  mortality at 100 mg/kg: 94%
Culex pipiens pallens [9]
  mortality at 0.25 mg/kg: 40%

## N#Cc1c(Br)c(C(F)(F)F)n(COC(=O)c2ccc([N+](=O)[O-])cc2)c1-c1ccc(Cl)cc1
Culex pipiens pallens [1]
  mortality at 0.1 mg/kg: 20%
Tetranychus cinnabarinus [2]
  mortality at 50 mg/kg: 92%
Tetranychus cinnabarinus [3]
  mortality at 200 mg/kg: 95%
Culex pipiens pallens [4]
  mortality at 0.5 mg/kg: 100%
Mythimna separata [5]
  mortality at 5 mg/kg: 0%
Mythimna separata [6]
  mortality at 20 mg/kg: 100%
Mythimna separata [7]
  mortality at 10 mg/kg: 50%
Tetranychus cinnabarinus [8]
  mortality at 100 mg/kg: 93%
Culex pipiens pallens [9]
  mortality at 0.25 mg/kg: 60%

## CC(Oc1ccc(Cl)cc1)C(=O)OCn1c(-c2ccc(Cl)cc2)c(C#N)c(Br)c1C(F)(F)F (stereo not given)
Culex pipiens pallens [1]
  mortality at 0.1 mg/kg: 100%
Tetranychus cinnabarinus [2]
  mortality at 50 mg/kg: 94%
Tetranychus cinnabarinus [3]
  mortality at 200 mg/kg: 98%
Culex pipiens pallens [4]
  mortality at 0.5 mg/kg: 100%
Mythimna separata [5]
  mortality at 5 mg/kg: 0%
Mythimna separata [6]
  mortality at 20 mg/kg: 100%
Mythimna separata [7]
  mortality at 10 mg/kg: 80%
Tetranychus cinnabarinus [8]
  mortality at 100 mg/kg: 95%
Culex pipiens pallens [9]
  mortality at 0.25 mg/kg: 100%

## CC(Oc1cccc(Cl)c1)C(=O)OCn1c(-c2ccc(Cl)cc2)c(C#N)c(Br)c1C(F)(F)F (stereo not given)
Culex pipiens pallens [1]
  mortality at 0.1 mg/kg: 100%
Tetranychus cinnabarinus [2]
  mortality at 50 mg/kg: 93%
Tetranychus cinnabarinus [3]
  mortality at 200 mg/kg: 98%
Culex pipiens pallens [4]
  mortality at 0.5 mg/kg: 100%
Mythimna separata [5]
  mortality at 5 mg/kg: 0%
Mythimna separata [6]
  mortality at 20 mg/kg: 100%
Mythimna separata [7]
  mortality at 10 mg/kg: 45%
Tetranychus cinnabarinus [8]
  mortality at 100 mg/kg: 93%
Culex pipiens pallens [9]
  mortality at 0.25 mg/kg: 100%
